Source: ChEMBL document CHEMBL3124900, “Discovery and early clinical evaluation of BMS-605339, a potent and orally efficacious tripeptidic acylsulfonamide NS3 protease inhibitor for the treatment of hepatitis C virus infection” (J Med Chem, 2014)

Assays:
[1] = (§1) AUC in intraduodenally dosed Sprague-Dawley rat plasma measured over 4 hrs by LC/MS/MS analysis; type: ADME, organism-based; design: time < 4 hr, route intraduodenal; details: Sprague-Dawley, plasma
In short: (§2)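 Abbreviated rat screen: surgically prepared rats were dosed intraduodenally. Plasma was sampled over 4 h, and liver was collected at the 4 h end point. Plasma was precipitated with two volumes of ACN plus internal standard. Liver was weighed and homogenized in 2 volumes of 20% Hanks buffered salt solution/80% ACN. Both were quantified by LC/MS/MS.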

[2] = Apparent terminal half life in Sprague-Dawley rat at 5 mg/kg, iv by LC/MS/MS analysis; type: ADME, organism-based; design: dose 5 mg/kg, route intravenous; details: in vivo, read-out: betat1/2(app) (converted)
[3] = Whole body plasma clearance in Sprague-Dawley rat at 5 mg/kg, iv by LC/MS/MS analysis; type: ADME, organism-based; design: dose 5 mg/kg, route intravenous
Hepatitis C virus = experiment: Antiviral activity against Hepatitis C virus genotype 1b Con1 after 4 days by cell-based replicon assay; type: functional, organism-based, Hepacivirus hominis; details: isolate Con1, 96 h
[4] = Inhibition of Hepatitis C virus genotype 1a H77 recombinant NS3/4A protease expressed in Escherichia coli BL21 (DE3) cell using Ac-Asp-Glu-Asp(EDANS)-Glu-Glu-Abu[C(O)-O]-Ala-Ser-Lys(DABCYL)-NH2 as substrate by FRET assay; design: species or system Hepatitis C virus (isolate H77)
[5] = Cytotoxicity against human HuH7 cells; type: cell-based; details: Huh-7 cells
[6] = Oral bioavailability in Sprague-Dawley rat at 15 mg/kg administered via gavage by LC/MS/MS analysis; type: ADME, organism-based; details: in vivo
[7] = AUC in Sprague-Dawley rat at 15 mg/kg, po administered via gavage by LC/MS/MS analysis; type: ADME, organism-based; design: dose 15 mg/kg, route oral; details: plasma
Liver = experiment: Drug uptake in intraduodenally dosed Sprague-Dawley rat liver measured per gm of tissue over 4 hrs by LC/MS/MS analysis; type: ADME, organism-based; details: in vivo, other; in short: as §2
[8] = Plasma concentration in Sprague-Dawley rat at 20 mg/kg, po administered via gavage measured after 8 hrs by LC/MS/MS analysis; type: ADME, organism-based; design: dose 20 mg/kg, route oral
[9] = Drug uptake in Sprague-Dawley rat liver at 20 mg/kg, po administered via gavage measured after 8 hrs by LC/MS/MS analysis; type: ADME, organism-based; design: dose 20 mg/kg, route oral; details: read-out: Drug uptake
[10] = Drug uptake in Sprague-Dawley rat liver at 20 mg/kg, po administered via gavage measured after 4 hrs by LC/MS/MS analysis; type: ADME, organism-based; design: dose 20 mg/kg, route oral; details: read-out: Drug uptake
[11] = Plasma concentration in Sprague-Dawley rat at 20 mg/kg, po administered via gavage measured after 4 hrs by LC/MS/MS analysis; type: ADME, organism-based; design: dose 20 mg/kg, route oral
[12] = Half life in dog liver microsomes at 3 uM by LC/MS/MS analysis; type: ADME, Canis lupus familiaris
In short: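 Pooled liver microsomes were run in triplicate per species. Each incubation held 3 μM test compound in 0.1 M potassium phosphate pH 7.4 at 37 °C, with 0.9 mg/mL microsomal protein, 0.033 mM MgCl2 and an NADPH-regenerating system. Proteins were precipitated with two volumes of ACN containing internal standard, and supernatants were analysed by LC/MS/MS.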

[13] = Whole body plasma clearance in Beagle dog at 3 mg/kg, iv by LC/MS/MS analysis; type: ADME, organism-based, Canis lupus familiaris; design: dose 3 mg/kg, route intravenous
[14] = Apparent terminal half life in Beagle dog at 3 mg/kg, iv by LC/MS/MS analysis; type: ADME, organism-based, Canis lupus familiaris; design: dose 3 mg/kg, route intravenous; details: in vivo, read-out: betat1/2(app) (converted)
[15] = AUC in Beagle dog at 3 mg/kg by LC/MS/MS analysis; type: ADME, organism-based, Canis lupus familiaris; design: dose 3 mg/kg; details: plasma
[16] = AUC in Sprague-Dawley rat at 20 mg/kg, po administered via gavage by LC/MS/MS analysis; type: ADME, organism-based; design: dose 20 mg/kg, route oral; details: plasma
Plasma = experiment: as §1; type: ADME, organism-based; design: time < 4 hr, route intraduodenal; details: in vivo, other, 4 h, BLD = below limit of detection; in short: as §2
[17] = Drug uptake in iv dosed Sprague-Dawley rat liver measured after 24 hrs by LC/MS/MS analysis; type: ADME, organism-based; details: read-out: Drug uptake
[18] = Drug uptake in Sprague-Dawley rat liver at 15 mg/kg, po administered via gavage measured after 24 hrs by LC/MS/MS analysis; type: ADME, organism-based; design: dose 15 mg/kg, route oral; details: read-out: Drug uptake
In short: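 Rats were dosed orally at 15 mg/kg, and liver and plasma were collected 24 h post-dose. Plasma was treated with two volumes of ACN containing internal standard. Tissue was homogenized in 2 volumes of 20% HBSS/80% ACN. Analysis was by LC/MS/MS on a C18 column at 60 °C, using an ammonium formate/formic acid water–methanol gradient, SRM detection and a 5 nM LLQ.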

| AUC at 4 h [1] [µM·h] | half-life [2] [h] | clearance [3] [mL/min/kg] | EC50 (Hepatitis C virus) [nM] | IC50 [4] [nM] | bioavailability [6] [%] | AUC [7] [µM·h] | Drug uptake (Liver) [ng] | Compound | CC50 [5] [nM] | further results |
| --- | --- | --- | --- | --- | --- | --- | --- | --- | --- | --- |
| 2.36 | 2.2 | 6 | 25 | 1 | 9 | 3.74 | 51260 | C=C[C@@H]1C[C@]1(NC(=O)[C@@H]1C[C@@H](Oc2nccc3c(OC)cccc23)CN1C(=O)[C@@H](NC(=O)OC(C)(C)C)C(C)(C)C)C(=O)NS(=O)(=O)C1CC1 | > 100000 |  |
|  |  |  | 2000 | 247 |  |  |  | C=C[C@@H]1C[C@]1(NC(=O)[C@@H]1C[C@@H](Oc2nccc3cc(OC)ccc23)CN1C(=O)[C@@H](NC(=O)OC(C)(C)C)C(C)(C)C)C(=O)O | > 100000 | AUC (Plasma): BLD; Drug uptake (Liver; BLD = below limit of detection): BLD |
|  | 3.1 | 27 | 2 | 1 | 2 | 0.194 |  | C=C[C@@H]1C[C@]1(NC(=O)[C@@H]1C[C@@H](Oc2ncc(OC)c3cc(OC)ccc23)CN1C(=O)[C@@H](NC(=O)OC(C)(C)C)C(C)(C)C)C(=O)NS(=O)(=O)C1CC1 | 45000 |  |
| 0.28 | 9.8 | 182 | 19 | 2 |  | 0.37 | 232200 | C=C[C@@H]1C[C@]1(NC(=O)[C@@H]1C[C@@H](Oc2ncc(OC)c3ccccc23)CN1C(=O)[C@@H](NC(=O)OC(C)(C)C)C(C)(C)C)C(=O)NS(=O)(=O)C1CC1 | 76000 | concentration at 24 h [17]: 8000 nM; concentration at 24 h [18]: 4200 nM |
| 5.5 | 6.6 | 7 | 25 | 1 | 6 | 2.08 | 36160 | C=C[C@@H]1C[C@]1(NC(=O)[C@@H]1C[C@@H](Oc2nccc3c(Cl)cccc23)CN1C(=O)[C@@H](NC(=O)OC(C)(C)C)C(C)(C)C)C(=O)NS(=O)(=O)C1CC1 | 38000 |  |

| Compound | AUC at 4 h [1] [µM·h] | half-life [2] [h] | clearance [3] [mL/min/kg] | EC50 (Hepatitis C virus) [nM] | IC50 [4] [nM] | bioavailability [6] [%] | AUC [7] [µM·h] | Drug uptake (Liver) [ng] | CC50 [5] [nM] | further results |
| --- | --- | --- | --- | --- | --- | --- | --- | --- | --- | --- |
| C=C[C@@H]1C[C@]1(NC(=O)[C@@H]1C[C@@H](Oc2cc(-c3ccccc3)nc3cc(OC)ccc23)CN1C(=O)[C@@H](NC(=O)OC(C)(C)C)C(C)(C)C)C(=O)NS(=O)(=O)C1CC1 | 0.077 | 1 | 55 | 4 | 1 |  | 0.577 | 7850 |  | concentration at 8 h [8]: 4 nM; concentration at 8 h [9]: 600 nM; concentration at 4 h [10]: 5800 nM; concentration at 4 h [11]: 580 nM; half-life at 3 µM [12]: 2.83 h; clearance [13]: 16 mL/min/kg; half-life [14]: 0.6 h; AUC [15]: 2 µM·h; AUC [16]: 0.73 µM·h |
